pIC50: −log10 of the molar value. In brackets after ≈: the same amount, converted by molar mass.
What was measured:
[1] = Cytotoxicity against human HeLa cells assessed as cell growth inhibition by MTT assay; type: functional, cell-based
[2] = Cytotoxicity against human SKOV3 cells assessed as cell growth inhibition by MTT assay; type: functional, cell-based; conditions: SK-OV-3
[3] = Cytotoxicity against human MCF7 cells assessed as cell growth inhibition by MTT assay; type: functional, cell-based
[4] = Cytotoxicity against human DU145 cells assessed as cell growth inhibition by MTT assay; type: functional, cell-based; conditions: DU-145
Candida albicans [5] = assay: Fungicidal activity against Candida albicans MTCC 227 after 24 hrs; type: functional; conditions: MTCC 227, 24 h
Procedure, shortened: (§1)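 Candida grown overnight in Mueller Hinton broth. Compound serially diluted in the same broth from 150 to 0 and inoculated to a final 1.5 × 10^8 CFU/mL (0.5 McFarland), then 24 h at 37 °C. Tube contents plated onto Mueller Hinton agar for 24 h at 37 °C. MFC is the lowest concentration killing the yeast. Duplicates.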

Pichia sporocuriosa [6] = assay: Fungicidal activity against Issatchenkia hanoiensis MTCC 4755 after 24 hrs; type: functional; conditions: MTCC 4755, 24 h
Procedure, shortened: (§2)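 Broth dilution in Mueller Hinton broth with serial compound concentrations from […]. Overnight Candida cultures added to a final 1.5 × 10^8 CFU/mL (0.5 McFarland). Incubated 24 h at 37 °C, then 10 µL of each tube plated on Mueller Hinton agar for 24 h at 37 °C. MFC taken as the lowest concentration that kills the strain. Run in duplicate.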

Candida albicans [7] = assay: Antifungal activity against Candida albicans MTCC 854 after 24 hrs by well diffusion method; type: functional; conditions: MTCC 854, 24 h
Procedure, shortened: (§3)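 Candida/Issatchenkia lawns (0.1 mL suspension) on Mueller-Hinton agar; 6.0 mm bored wells receive compound across a 250 to 0.48 per-well dose range, methanol as negative control. Plates kept 24 h at 30 °C. MIC is the lowest concentration producing a visible inhibition zone. Duplicate runs, mean values.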

Candida albicans [8] = assay: Fungicidal activity against Candida albicans MTCC 3958 after 24 hrs; type: functional; conditions: MTCC 3958, 24 h; procedure, shortened: as §1
Candida albicans [9] = assay: Antifungal activity against Candida albicans MTCC 3018 after 24 hrs by well diffusion method; type: functional; conditions: MTCC 3018, 24 h; procedure, shortened: as §3
Nakaseomyces glabratus = assay: Fungicidal activity against Candida glabrata MTCC 3019 after 24 hrs; type: functional; conditions: MTCC 3019, 24 h; procedure, shortened: as §1
Candida albicans [10] = assay: Fungicidal activity against Candida albicans MTCC 4748 after 24 hrs; type: functional; conditions: MTCC 4748, 24 h; procedure, shortened: as §1
Candida albicans [11] = assay: Fungicidal activity against Candida albicans MTCC 3017 after 24 hrs; type: functional; conditions: MTCC 3017, 24 h; procedure, shortened: as §1
[Candida] aaseri [12] = Antifungal activity against Candida aaseri MTCC 1962 after 24 hrs by well diffusion method; type: functional; conditions: Yamadazyma aaseri, MTCC 1962, 24 h; procedure, shortened: as §3
[13] = Antifungal activity against Candida parapsilosis MTCC 1744 after 24 hrs by well diffusion method; type: functional; procedure, shortened: as §3
Candida albicans [14] = assay: Fungicidal activity against Candida albicans MTCC 1637 after 24 hrs; type: functional; conditions: MTCC 1637, 24 h; procedure, shortened: as §1
Candida albicans [15] = assay: Antifungal activity against Candida albicans MTCC 7315 after 24 hrs by well diffusion method; type: functional; conditions: MTCC 7315, 24 h; procedure, shortened: as §3
Candida albicans [16] = assay: Fungicidal activity against Candida albicans MTCC 7315 after 24 hrs; type: functional; conditions: MTCC 7315, 24 h; procedure, shortened: as §1
Pichia sporocuriosa [17] = assay: Antifungal activity against Issatchenkia hanoiensis MTCC 4755 after 24 hrs by well diffusion method; type: functional; conditions: MTCC 4755, 24 h; procedure, shortened: as §3
Candida albicans [18] = assay: Antifungal activity against Candida albicans MTCC 3958 after 24 hrs by well diffusion method; type: functional; conditions: MTCC 3958, 24 h; procedure, shortened: as §3
[Candida] aaseri [19] = Fungicidal activity against Candida aaseri MTCC 1962 after 24 hrs; type: functional; conditions: Yamadazyma aaseri, MTCC 1962, 24 h; procedure, shortened: as §1
[20] = Antifungal activity against Candida krusei MTCC 3020 after 24 hrs by well diffusion method; type: functional; conditions: Pichia kudriavzevii; procedure, shortened: as §3
Candida albicans [21] = assay: Antifungal activity against Candida albicans MTCC 183 after 24 hrs by well diffusion method; type: functional; conditions: MTCC 183, 24 h; procedure, shortened: as §3
Candida albicans [22] = assay: Antifungal activity against Candida albicans MTCC 3017 after 24 hrs by well diffusion method; type: functional; conditions: MTCC 3017, 24 h; procedure, shortened: as §3
Candida albicans [23] = assay: Antifungal activity against Candida albicans MTCC 4748 after 24 hrs by well diffusion method; type: functional; conditions: MTCC 4748, 24 h; procedure, shortened: as §3
Pichia kudriavzevii = assay: Fungicidal activity against Candida krusei MTCC 3020 after 24 hrs; type: functional; conditions: MTCC 3020, 24 h; procedure, shortened: as §2
Candida albicans [24] = assay: Fungicidal activity against Candida albicans MTCC 854 after 24 hrs; type: functional; conditions: MTCC 854, 24 h; procedure, shortened: as §1
[25] = Antifungal activity against Candida glabrata MTCC 3019 after 24 hrs by well diffusion method; type: functional; conditions: Nakaseomyces glabratus; procedure, shortened: as §3
Candida albicans [26] = assay: Fungicidal activity against Candida albicans MTCC 3018 after 24 hrs; type: functional; conditions: MTCC 3018, 24 h; procedure, shortened: as §1
Candida albicans [27] = assay: Antifungal activity against Candida albicans MTCC 227 after 24 hrs by well diffusion method; type: functional; conditions: MTCC 227, 24 h; procedure, shortened: as §3
Candida albicans [28] = assay: Fungicidal activity against Candida albicans MTCC 183 after 24 hrs; type: functional; conditions: MTCC 183, 24 h; procedure, shortened: as §1
Candida albicans [29] = assay: Antifungal activity against Candida albicans MTCC 1637 after 24 hrs by well diffusion method; type: functional; conditions: MTCC 1637, 24 h; procedure, shortened: as §3
Candida parapsilosis = assay: Fungicidal activity against Candida parapsilosis MTCC 1744 after 24 hrs; type: functional; conditions: Lodderomyces parapsilosis, MTCC 1744, 24 h; procedure, shortened: as §2

## CCCCCCCCC[C@H](O)[C@@H](C)NC(C)=O [CLAVAMINOL C]
[1]
  pIC50: 4.73
[2]
  pIC50: 4.85
[3]
  pIC50: 4.79
[4]
  pIC50: 4.74

## COc1cccc2c1C(=O)c1c(O)c3c(c(O)c1C2=O)C[C@@](O)(C(=O)CO)C[C@@H]3O[C@H]1C[C@H](N)[C@H](O)[C@H](C)O1 [DOXORUBICIN]
[2]
  pIC50: 6.15
[3]
  pIC50: 6.10
[4]
  pIC50: 6.15

## Clc1ccc(COC(Cn2ccnc2)c2ccc(Cl)cc2Cl)c(Cl)c1 (stereo not given) [MICONAZOLE]
Candida albicans [5]
  MFC: 15.6 µg/mL (≈ 37.5 µM)
Pichia sporocuriosa [6]
  MFC: 7.8 µg/mL (≈ 18.7 µM)
Candida albicans [7]
  MIC: 7.8 µg/mL (≈ 18.7 µM)
Candida albicans [8]
  MFC: 15.6 µg/mL (≈ 37.5 µM)
Candida albicans [9]
  MIC: 7.8 µg/mL (≈ 18.7 µM)
Nakaseomyces glabratus
  MFC: 15.6 µg/mL (≈ 37.5 µM)
Candida albicans [10]
  MFC: 7.8 µg/mL (≈ 18.7 µM)
Candida albicans [11]
  MFC: 7.8 µg/mL (≈ 18.7 µM)
[Candida] aaseri [12]
  MIC: 7.8 µg/mL (≈ 18.7 µM)
[13]
  MIC: 7.8 µg/mL (≈ 18.7 µM)
Candida albicans [14]
  MFC: 15.6 µg/mL (≈ 37.5 µM)
Candida albicans [15]
  MIC: 7.8 µg/mL (≈ 18.7 µM)
Candida albicans [16]
  MFC: 7.8 µg/mL (≈ 18.7 µM)
Pichia sporocuriosa [17]
  MIC: 7.8 µg/mL (≈ 18.7 µM)
Candida albicans [18]
  MIC: 7.8 µg/mL (≈ 18.7 µM)
[Candida] aaseri [19]
  MFC: 7.8 µg/mL (≈ 18.7 µM)
[20]
  MIC: 7.8 µg/mL (≈ 18.7 µM)
Candida albicans [21]
  MIC: 7.8 µg/mL (≈ 18.7 µM)
Candida albicans [22]
  MIC: 7.8 µg/mL (≈ 18.7 µM)
Candida albicans [23]
  MIC: 7.8 µg/mL (≈ 18.7 µM)
Pichia kudriavzevii
  MFC: 7.8 µg/mL (≈ 18.7 µM)
Candida albicans [24]
  MFC: 15.6 µg/mL (≈ 37.5 µM)
[25]
  MIC: 7.8 µg/mL (≈ 18.7 µM)
Candida albicans [26]
  MFC: 7.8 µg/mL (≈ 18.7 µM)
Candida albicans [27]
  MIC: 7.8 µg/mL (≈ 18.7 µM)
Candida albicans [28]
  MFC: 7.8 µg/mL (≈ 18.7 µM)
Candida albicans [29]
  MIC: 7.8 µg/mL (≈ 18.7 µM)
Candida parapsilosis
  MFC: 7.8 µg/mL (≈ 18.7 µM)

— ChEMBL document CHEMBL3853298, “Total synthesis and in vitro bioevaluation of clavaminols A, C, H & deacetyl clavaminol H as potential chemotherapeutic and antibiofilm agents” (Eur J Med Chem, 2016)
